Results on 25 molecules are retold here after ChEMBL document CHEMBL2046437, “In vitro stability and in vivo anti-inflammatory efficacy of synthetic jasmonates” (Bioorg Med Chem, 2012).

Active and inactive are the calls of the source. No cut-off for these calls is given here.

A short description of data set [1]: Stability in presence of porcine liver esterase assessed as esterase-mediated compound hydrolysis by measuring ratio of intact compounds and their corresponding acids in pH 7.4 phosphate buffer at 37 degC at 30 mins post incubation by RP-HPLC. Type of data set: ADME. The conditions noted are these: pig, isolated protein, pH 7.4, 0.5 h. In a few lines: (§1)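 About 0.5 mg ester was incubated with 50 µL porcine liver esterase stock in 0.01 M phosphate buffer (pH 7.4, 1 mL) plus 10 µL acetone at 37 °C. Intact ester/acid peak-area ratio given as mean ± SD of two experiments.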

A short description of data set [2]: Stability in presence of porcine liver esterase assessed as esterase-mediated compound hydrolysis by measuring ratio of intact compounds and their corresponding acids in pH 7.4 phosphate buffer at 37 degC at 60 mins post incubation by RP-HPLC. Format: ADME. The note with it: pig, isolated protein, pH 7.4, 1 h. In a few lines:
as §1

Data set [3] concerns RAW264.7. The experiment in a line: Antiinflammatory activity in LPS-activated mouse RAW264.7 cells assessed as inhibition of nitric oxide production incubated for 24 hrs by ELISA. The note with it: RAW264.7, 24 h, in the assay text read “by Griess reagent method” for “by ELISA”. Format: functional, cell-based. In a few lines:
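RAW264.7 macrophages (DMEM, 10% FBS, penicillin/streptomycin, 37 °C, 5% CO2) treated with LPS plus compounds for 24 h. Nitrite in supernatant measured by Griess reagent (10 min, room temperature, dark), absorbance 540 nm, quantified against sodium nitrite standard curve. EC50 reported from triplicate experiments, mean ± SD.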

Data set [4] can be described thus: Cytotoxicity in mouse RAW264.7 cells after 24 hrs by MTT assay. Format: cell-based. The note with it: read-out: TC50. In a few lines: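 RAW264.7 cells in DMEM with 10% FBS were treated for 24 h, then incubated with MTT for 4 h. Formazan was dissolved in DMSO for 30 min and absorbance read at 540 nm. TC50 reported as mean ± SD of triplicate experiments.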
For data set [5], the system named is RAW264.7. Briefly: Selectivity index, ratio of TC50 for mouse RAW264.7 cells to EC50 for antiinflammatory activity in LPS-activated mouse RAW264.7 cells. Format: functional.
Data set [6] deals with Rattus norvegicus. Briefly: Antiinflammatory activity in Sprague-Dawley rat assessed as inhibition of carrageenan-induced paw edema at 50 mg/kg, ip dosed 30 mins before carrageenan challenge. Type of data set: functional, organism-based. Also noted: dose 50 mg/kg. The gist of the method:
(§2)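 Male Sprague–Dawley rats (140–160 g, 5 weeks old) received a single intraperitoneal dose in 5% cremophor/5% ethanol in PBS, with vehicle as control. 30 min later, 0.1 mL of 1% carrageenan in saline was injected subplantar into the right hind paw, with saline in the left. Paw volume was measured by plethysmometer at 0, 0.5, 1, 2, 4, 6 and 24 h.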

Data set [7] deals with Rattus norvegicus. Briefly: Antiinflammatory activity in Sprague-Dawley rat assessed as inhibition of carrageenan-induced paw edema at 50 mg/kg, ip dosed 30 mins before carrageenan challenge measured before 6 hrs post carrageenan challenge. Format: functional, organism-based. Also noted: dose 50 mg/kg. In a few lines: as §2
Data set [8] has as its system Rattus norvegicus. Briefly: Antiinflammatory activity in Sprague-Dawley rat assessed as inhibition of carrageenan-induced paw edema at 50 mg/kg, ip dosed 30 mins before carrageenan challenge measured at 24 hrs post carrageenan challenge. Type of data set: functional. In a few lines: as §2
Data set [9] has as its system Rattus norvegicus. The experiment in a line: Antiinflammatory activity in Sprague-Dawley rat assessed as inhibition of carrageenan-induced paw edema at 25 mg/kg, ip dosed 30 mins before carrageenan challenge measured before 6 hrs post carrageenan challenge. Format: functional, organism-based. Further details: dose 25 mg/kg. The gist of the method:
as §2

The subject of data set [10] is Rattus norvegicus. Briefly: Antiinflammatory activity in Sprague-Dawley rat assessed as inhibition of carrageenan-induced paw edema at 25 mg/kg, ip dosed 30 mins before carrageenan challenge measured at 24 hrs post carrageenan challenge. Type of data set: functional. The note with it: route intraperitoneal. The gist of the method:
as §2

`CC/C=C\C[C@H]1C(=O)C=C[C@H]1CC(=O)OC(C)(C)C`: the values for the Ratio (in data set [1]; in data set [2]; in the data set on RAW264.7 [5]) were 11.2, 9.8 and 1, respectively. The EC50 in the data set with RAW264.7 [3] was determined as 20 µM. For the same molecule, the CC50 at 24 h in [4] was determined as 33 µM.

On to `CC/C=C\C[C@H]1C(=O)C=C[C@H]1CC(=O)OC1CCCCC1`, for which the figures for the Ratio (in data set [1]; in data set [2]; in the data set with RAW264.7 [5]) were 4.1, 1.1 and 2, respectively. Moreover, the EC50 in the data set on RAW264.7 [3] came out at 22 µM. Besides, the CC50 at 24 h in [4] was 31 µM.

As for `CC/C=C\C[C@H]1C(=O)C=C[C@H]1CC(=O)OC(C)c1ccccc1` (stereo not given in full), the figures for the Ratio (in data set [1]; in data set [2]; with RAW264.7 [5]) were 1.4, 0.4 and 2, respectively. In addition, the concentration for a half-maximal effect (EC50) in the data set with RAW264.7 [3] amounted to 18 µM. Moreover, in data set [4], the CC50 at 24 h amounted to 31 µM.

With `CC/C=C\C[C@H]1C(=O)C=C[C@H]1CC(=O)OCCOC`, the Ratio is on record as 0.1 in data set [1], 0 in [2] and 6 in the data set with RAW264.7 [5]. The EC50 in the data set on RAW264.7 [3] is 27 µM. Further, in data set [4], the CC50 at 24 h came to 160 µM.

On to `CC/C=C\C[C@H]1C(=O)C=C[C@H]1CC(=O)Oc1ccc(O)cc1`, for which the Ratio in data set [1] was found to be 0; in the data set on RAW264.7 [5], 2. In addition, the EC50 in the data set on RAW264.7 [3] turned out to be 23 µM. Moreover, the CC50 at 24 h in data set [4] is 49 µM.

Turning to `CC/C=C\C[C@H]1C(=O)C=C[C@H]1CC(=O)OCc1ccccc1`, the Ratio in [1] worked out at 0.2; in data set [2], 0; in the data set on RAW264.7 [5], 1. Also, the EC50 in the data set with RAW264.7 [3] is 20 µM. In [4], the CC50 at 24 h is 31 µM.

For the molecule `CC/C=C\C[C@H]1C(=O)C=C[C@H]1CC(=O)OCCCC`, the Ratio in data set [1] came out at 0; in the data set on RAW264.7 [5], 1. Also, in the data set with RAW264.7 [3], the EC50 was 23 µM. Further, the CC50 at 24 h in [4] came to 31 µM.

On to `CC/C=C\C[C@H]1C(=O)C(Cl)=C[C@H]1CC(=O)OCCO`, for which the EC50 in the data set on RAW264.7 [3] is 0.58 µM. Besides, the CC50 at 24 h in data set [4] worked out at 6.25 µM. In addition, the Ratio in the data set on RAW264.7 [5] was 10.8. Also, in the data set with Rattus norvegicus [6], the result was Active. Besides, the outcome in the data set on Rattus norvegicus [7] was inactive. Further, the inhibition in vivo at 50 mg/kg in the data set with Rattus norvegicus [8] (route intraperitoneal) worked out at 62.4%.

In the case of `CC/C=C\CC1C(=O)C=CC1CC(=O)OC` (stereo not given), the Ratio came to 0.1 in [1], 0 in data set [2] and 7 in the data set on RAW264.7 [5]. For the same molecule, in the data set with RAW264.7 [3], the EC50 amounted to 19 µM. Moreover, in data set [4], the CC50 at 24 h amounted to 140 µM.

With `CC/C=C\C[C@H]1C(=O)C=C[C@H]1CC(=O)OC(C)CC` (stereo not given in full), the Ratio was determined as 0.4 in data set [1], 0.1 in data set [2] and 2 in the data set on RAW264.7 [5]. Also, the EC50 in the data set on RAW264.7 [3] was found to be 22 µM. Besides, the CC50 at 24 h in data set [4] was determined as 53 µM.

As for `CC/C=C\C[C@H]1C(=O)C=C[C@H]1CC(=O)OC(C)COC` (stereo not given in full), the Ratio in [1] is 0.5; in data set [2] it was 0.2; in the data set on RAW264.7 [5], 7. Moreover, the EC50 in the data set on RAW264.7 [3] worked out at 23 µM. Besides, the CC50 at 24 h in [4] worked out at 161 µM.

Consider `CC/C=C\C[C@H]1C(=O)C(Cl)=C[C@H]1CC(=O)OC(C)(C)C`, for which the EC50 in the data set with RAW264.7 [3] came to 0.83 µM. In addition, in [4], the CC50 at 24 h was 11.5 µM. Besides, in the data set with RAW264.7 [5], the Ratio was 13.9. Further, in the data set on Rattus norvegicus [6], the result was Active. Also, the result in the data set on Rattus norvegicus [7] was inactive. In addition, the inhibition entry in the data set with Rattus norvegicus [8] was “Active”.

Take `CC/C=C\C[C@H]1C(=O)C=C[C@H]1CC(=O)OC(C)C`: the values for the Ratio (in [1]; in data set [2]; with RAW264.7 [5]) were 0.5, 0.1 and 3, respectively. Besides, in the data set on RAW264.7 [3], the EC50 amounted to 20 µM. Besides, in data set [4], the CC50 at 24 h amounted to 58 µM.

For `CC/C=C\C[C@H]1C(=O)C=C[C@H]1CC(=O)OCCCCC`, the Ratio in [1] was determined as 0; in the data set with RAW264.7 [5], 1. In the data set on RAW264.7 [3], the EC50 stood at 25 µM. Moreover, the CC50 at 24 h in data set [4] came to 37 µM.

Consider `CC/C=C\C[C@H]1C(=O)C=C[C@H]1CC(=O)OCCOCCOC`, for which the Ratio in data set [1] worked out at 0.3; in data set [2], 0; in the data set with RAW264.7 [5], 5. Besides, in the data set on RAW264.7 [3], the half-maximal effective concentration (EC50) turned out to be 33 µM. Further, in [4], the CC50 at 24 h is 161 µM.

Consider `CC/C=C\C[C@H]1C(=O)C=C[C@H]1CC(=O)Oc1ccccc1`, for which the Ratio in data set [1] worked out at 0; in the data set with RAW264.7 [5], 5. Besides, in the data set with RAW264.7 [3], the EC50 was 33 µM. Besides, the CC50 at 24 h in [4] is 158 µM.

As to `CC/C=C\C[C@H]1C(=O)C=C[C@H]1CC(=O)OCCC`, the Ratio in data set [1] was found to be 0; in the data set on RAW264.7 [5], 1. In the data set on RAW264.7 [3], the EC50 was 23 µM. Further, in data set [4], the CC50 at 24 h stood at 35 µM.

`CC/C=C\C[C@H]1C(=O)C=C[C@H]1CC(=O)OCCOCCO`: the Ratio is reported as 5.9 in data set [1], 3.1 in data set [2] and 5 with RAW264.7 [5]. Besides, the EC50 in the data set on RAW264.7 [3] was 36 µM. Also, the CC50 at 24 h in [4] was found to be 166 µM.

Take `CC/C=C\C[C@H]1C(=O)C=C[C@H]1CC(=O)OCC`: the Ratio in data set [1] was found to be 0; in the data set with RAW264.7 [5], 7. Further, the EC50 with RAW264.7 [3] came out at 20 µM. In addition, the CC50 at 24 h in [4] came to 146 µM.

`CC/C=C\C[C@H]1C(=O)C=C[C@H]1CC(=O)OCCOCCOCCOC`: the Ratio in [1] is listed as 0.3; in [2], 0; in the data set on RAW264.7 [5], 5. In addition, the EC50 in the data set on RAW264.7 [3] was found to be 35 µM. In addition, the CC50 at 24 h in data set [4] was 163 µM.

In the case of `CC/C=C\C[C@H]1C(=O)C=C[C@H]1CC(=O)OCCO`, the Ratio is given as 1.7 in data set [1], 0.7 in data set [2] and 7 in the data set with RAW264.7 [5]. Besides, in the data set on RAW264.7 [3], the EC50 was found to be 24 µM. The CC50 at 24 h in [4] is 161 µM.

Take `CC/C=C\C[C@H]1C(=O)C(Cl)=C[C@H]1CC(=O)OC1CCCCC1`: the EC50 with RAW264.7 [3] worked out at 0.65 µM. Also, in data set [4], the CC50 at 24 h was found to be 9.69 µM. The Ratio in the data set with RAW264.7 [5] was 14.9.

Regarding `COc1ccc2c(c1)c(CC(=O)O)c(C)n2C(=O)c1ccc(Cl)cc1` [INDOMETHACIN], the result in the data set with Rattus norvegicus [9] was Active. For the same molecule, the inhibition in vivo at 25 mg/kg in the data set with Rattus norvegicus [10] came out at 57.1%.

Take `CC/C=C\C[C@H]1C(=O)C=C[C@H]1CC(=O)Oc1ccccc1OC`: the Ratio in data set [1] came out at 0; with RAW264.7 [5], 5. In addition, the EC50 in the data set with RAW264.7 [3] amounted to 32 µM. The CC50 at 24 h in data set [4] worked out at 161 µM.

As for `CC/C=C\C[C@H]1C(=O)C=C[C@H]1CC(=O)OCCOCCOCCO`, the Ratio in data set [1] is listed as 7.6; in [2] it was 3.5; in the data set on RAW264.7 [5], 4. In addition, in the data set on RAW264.7 [3], the concentration for a half-maximal effect (EC50) came to 42 µM. The CC50 at 24 h in data set [4] is 162 µM.
